# High-throughput results (PubChem BioAssay)
# Shown are actives, neighbours in structure and some others; about 2.3% of the full set was active somewhere.
# TRPC4 PAM = TRPC4 (mouse) allosteric potentiation; Q9QUQ5; HEK293 TRPC4beta/mu-opioid, DAMGO EC20, Fluo-4 Ca2+ flux; active compounds read high; B-score at 10 µM; 310,000 tested, 0.42% active;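 active means B-score of calcium response area above 5 SD of library B-scores, with initial fluorescence ratio within 5 SD of library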;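 further: B-score of integrated fluorescence ratio over time as area under calcium response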
# Target sequence (Q9QUQ5 whole entry, looked up): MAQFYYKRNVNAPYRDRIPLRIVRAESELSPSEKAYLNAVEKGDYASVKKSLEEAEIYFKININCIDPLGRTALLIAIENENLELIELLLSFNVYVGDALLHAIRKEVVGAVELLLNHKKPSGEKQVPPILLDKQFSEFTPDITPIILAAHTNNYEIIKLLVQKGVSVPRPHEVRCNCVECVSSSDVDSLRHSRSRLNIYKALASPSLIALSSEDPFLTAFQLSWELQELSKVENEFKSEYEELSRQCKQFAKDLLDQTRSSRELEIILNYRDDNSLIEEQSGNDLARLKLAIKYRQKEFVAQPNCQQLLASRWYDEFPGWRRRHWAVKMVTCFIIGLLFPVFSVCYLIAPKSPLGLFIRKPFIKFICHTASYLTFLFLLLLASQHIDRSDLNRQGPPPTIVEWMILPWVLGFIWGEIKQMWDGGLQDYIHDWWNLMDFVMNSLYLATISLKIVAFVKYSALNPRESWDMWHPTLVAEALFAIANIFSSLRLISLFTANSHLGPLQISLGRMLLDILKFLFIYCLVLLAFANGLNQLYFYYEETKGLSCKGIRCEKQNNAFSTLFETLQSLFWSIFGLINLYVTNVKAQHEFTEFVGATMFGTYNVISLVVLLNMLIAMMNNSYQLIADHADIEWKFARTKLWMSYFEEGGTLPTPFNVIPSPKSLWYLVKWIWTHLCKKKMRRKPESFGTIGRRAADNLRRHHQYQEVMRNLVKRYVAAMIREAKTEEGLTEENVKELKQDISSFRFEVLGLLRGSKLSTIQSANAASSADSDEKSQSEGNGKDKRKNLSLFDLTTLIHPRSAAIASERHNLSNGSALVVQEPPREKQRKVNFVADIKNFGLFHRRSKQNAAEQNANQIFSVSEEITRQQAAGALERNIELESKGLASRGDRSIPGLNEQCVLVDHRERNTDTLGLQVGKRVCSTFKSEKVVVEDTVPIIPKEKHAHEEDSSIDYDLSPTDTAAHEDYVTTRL
# TRPC4 inh = blocks the mouse TRPC4 cation channel | 300,000 tested, 0.39% active | HEK293 TRPC4beta/mu-opioid, DAMGO-evoked Fluo4 calcium flux; active compounds read low | Q9QUQ5 | B-score at 10 µM;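 active means B-score over 3 SD under the library average, no early fluorescence shift, positive overall ratio signal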
#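 test system = HEK293 cells with stable TRPC4beta plus mu-opioid receptor expression | detection = Fluo4 Ca2+ flux fluorescence | read-out = integrated fluorescence ratio relative to baseline, converted to per-well B score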
# TRPC4 act = opens the mouse TRPC4 cation channel | HEK293 TRPC4beta/mu-opioid, Fluo4 calcium fluorescence; active compounds read high | Q9QUQ5 | AID 2237 | B-score at 10 µM | 310,000 tested, 0.49% active;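 active means B-score above 5 SD of library B-scores, and initial fluorescence ratio not above library mean plus 5 SD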;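 further: positive B-score marks a calcium rise read as TRPC4 activation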
#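 system = HEK293 cells stably co-expressing mouse TRPC4beta and mu-opioid receptor | schedule = Fluo4 dye loading 45 min at room temperature, 110 s recording | measure = B-scored integrated calcium fluorescence ratio | signal = Fluo4 calcium-sensitive dye fluorescence, kinetic, 1 Hz baseline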
# TRPC6 inh = mouse TRPC6 channel inhibition; Q61143; HEK293-TRPC6, membrane potential dye, ACh-evoked depolarization; active compounds read low; 310,000 tested, 1.1% active; AID 2553; B-score at 10 µM;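 active means B-score under library mean minus 3 SD, initial fluorescence not abnormally high, positive integrated signal ratio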;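 further: B-score derived from integrated fluorescence ratio over the kinetic read; more negative B-score means stronger inhibition of depolarization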
# TRPC6 act = activates the mouse TRPC6 cation channel | AID 2550 | HEK293-TRPC6 membrane potential dye fluorescence; active compounds read high | B-score at 10 µM | Q61143 | 310,000 tested, 0.13% active;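 active means B-score of the integrated fluorescence ratio above library mean plus 3 SD, and starting fluorescence ratio within library mean plus 5 SD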;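 further: higher score means more depolarization so channel activation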
# TRPC4 spec 2 = second selectivity test of TRPC6 inhibitors: effect on mouse TRPC4; shares compounds with TRPC6 inh; HEK293 TRPC4/MOR, membrane potential dye fluorescence; channel activated by saturating DAMGO dose; inhibition, % at 10 µM; 920 tested, 42% active; AID 2776;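 active means compounds whose fluorescence signal differed from control wells by over 3 SD, either direction, in both duplicate plates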
# TRPC4 spec = mouse TRPC4 off-target activity of TRPC6 inhibitors; AID 2777; 920 tested, 61% active; HEK293 TRPC4/mu-opioid, membrane potential fluorescence; shares compounds with TRPC6 inh; activity change, negative = inhibition, % at 10 µM;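 active means rise or fall in signal beyond 3 SD of buffer-only wells in both replicate plates, either sign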;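 further: integrated kinetic ratio of fluorescence range over baseline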
# HEK293 MPD ctr 2-1 = second check of TRPC6 inhibitor effects in parental HEK293 cells; shares compounds with TRPC6 inh; parental HEK293 membrane potential dye fluorescence; maximal acetylcholine challenge after compound addition; signal change vs control, % at 10 µM; 920 tested, 31% active;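 active means membrane potential signal moving either way by over 3 SD of the maximum-effect control, in both duplicate plates, meaning non-specific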
# HEK293 MPD ctr-1 = counter-screen for TRPC6 inhibitors: effect in parental HEK293 cells | 920 tested, 60% active | parental HEK293 membrane potential dye fluorescence | shares compounds with TRPC6 inh | AID 2780 | membrane potential signal change, % at 10 µM;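 active means membrane potential signal shifting up or down by more than 3 SD of buffer-only wells, on both duplicate plates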
# HEK293 MPD ctr-2 = counter-screen for TRPC6 modulators: effect in parental HEK293 cells; membrane potential signal change, % at 10 µM; shares compounds with TRPC6 inh; membrane potential dye fluorescence; 2,400 tested, 51% active; AID 488924;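 active means membrane potential signal moves up or down beyond 5 SD from buffer-only wells, on both duplicate plates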
# HEK293 MPD ctr 2-2 = second check of TRPC6 modulator effects in parental HEK293 cells. shares compounds with TRPC6 inh. membrane potential dye fluorescence; after compound, maximal acetylcholine stimulation. inhibition, % at 10 µM. 2,400 tested, 14% active. AID 488926;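 active means membrane potential signal drops by more than 5 SD from the mean control signal, in both duplicate plates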;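 further: plate controls were acetylcholine ECmax control wells for no effect and buffer only wells for full effect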
# TRPC4/MOR mod = selectivity of TRPC6 modulators against mouse TRPC4; HEK293 TRPC4/mu-opioid, membrane potential fluorescence; percent change from control (negative = decrease, positive = increase), % at 10 µM; AID 488927; shares compounds with TRPC6 inh; 2,400 tested, 69% active;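 active means membrane potential signal moved up or down beyond 5 SD of buffer control wells, in both duplicate plates, actives on both sides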;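 further: plate controls were assay buffer wells for no effect and DAMGO maximal-effect wells for full effect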
# TRPC4 ctr inh 2 = mouse TRPC4 off-target activity of TRPC6 modulators, second screen | shares compounds with TRPC6 inh | HEK293 TRPC4/mu-opioid, membrane potential dye fluorescence; stimulated with maximal-effect DAMGO | inhibition, % at 10 µM | 2,400 tested, 55% active | AID 488928;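 active means drop in membrane potential signal beyond 5 SD of the control wells in both duplicate plates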;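 further: TRPC4 counter screen for TRPC6 hits run under conditions tuned for TRPC6 not TRPC4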
# TRPC6 inh conf = mouse TRPC6 inhibitor confirmation; HEK293-TRPC6, membrane potential dye, ACh-evoked depolarization; shares compounds with TRPC6 inh; inhibition, % at 10 µM; 3,300 tested, 43% active;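 active means fluorescence ratio falls more than 5 SD below the full-stimulation control mean, in both duplicate runs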;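 further: integrated fluorescence ratio of peak minus minimum over baseline after agonist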
# TRPC6 act conf = mouse TRPC6 activator confirmation; 2,800 tested, 11% active; activation, % at 10 µM; AID 488961; HEK293-TRPC6 membrane potential dye fluorescence, FDSS; shares compounds with TRPC6 inh;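 active means ratio signal rise beyond 5 SD above unstimulated control wells' mean, seen in both duplicate runs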;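 further: plate controls were buffer EC0 wells for no effect and acetylcholine ECmax response for full effect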
# * hit, by the source's call; i = inactive; . = no result given.
SMILES,TRPC4 PAM,TRPC4 inh,TRPC4 act,TRPC6 inh,TRPC6 act,HEK293 MPD ctr-2,HEK293 MPD ctr 2-2,TRPC4/MOR mod,TRPC4 ctr inh 2,TRPC6 inh conf,TRPC6 act conf,others
O=C1Nc2ccc(Br)cc2C1(O)c1ccc(F)cc1 (centres undefined),i,i,i,i,i,.,.,.,.,.,.,
O=C(Nc1cc2c3c(c1)C1CCCC1CN3CC1CCCC21)c1ccccc1 (centres undefined),i,i,i,-5.86*,i,-70.0%*,i,-16.5%*,i,i,i,
Cc1nc(N/N=C/c2ccccc2)nc(N(C)c2ccccc2)c1[N+](=O)[O-],i,i,i,i,i,.,.,.,.,.,.,
Cc1ccc(C(=O)N/C(=C\c2cn(C)c3ccccc23)C(=O)OCCN(C)C)cc1,i,i,i,-7.51*,i,.,.,.,.,i,i,TRPC4 spec 2=57.0%*;TRPC4 spec=-15.3%*;HEK293 MPD ctr 2-1=i;HEK293 MPD ctr-1=-280.0%*
CCOC(=O)CCn1nc(-c2ccc(C)cc2)c2ccccc2c1=O,i,i,i,-5.55*,i,179.5%*,i,41.5%*,i,53.5%*,.,
CCOC(=O)c1cnc2c(ccc3ccccc32)c1NCCN(C)C,i,i,i,-6.79*,i,.,.,.,.,i,i,TRPC4 spec 2=74.5%*;TRPC4 spec=-14.3%*;HEK293 MPD ctr 2-1=i;HEK293 MPD ctr-1=-232.5%*
CCCCc1c(C)c(C#N)c2nc3ccccc3n2c1NCCN(C)C,i,i,i,i,i,.,.,.,.,.,.,
Cc1c(CCCN)c2ccccc2n1Cc1ccccc1,i,i,i,-7.33*,i,.,.,.,.,i,i,TRPC4 spec 2=55.0%*;TRPC4 spec=i;HEK293 MPD ctr 2-1=i;HEK293 MPD ctr-1=-196.0%*
O=C(O)C1C2CCC(O2)C1C(=O)Nc1ccc(F)c(Cl)c1 (centres undefined),i,i,i,i,i,.,.,.,.,.,.,
Cc1ccc(/C=C2/NC(=O)N(c3ccccc3)C2=O)o1,i,i,i,i,i,.,.,.,.,.,.,
CCCCn1c2ccc(C)cc2c2nnc(SCCN3CCCCC3)nc21,i,i,i,-5.8*,i,i,i,i,66.5%*,45.0%*,i,
CCN1CCN(c2cc(C)c3cc(NC(=O)c4ccncc4)ccc3n2)CC1,i,i,i,-5.48*,i,-100.5%*,i,i,i,i,i,
COc1cc(/C=C2/CC/C(=C/c3ccc(O)c(OC)c3)C2=O)ccc1O,i,i,43*,i,13.7*,451.0%*,149.0%*,100.5%*,i,i,97.0%*,
O=C(c1ccc(Cl)cc1)C1CCCN(Cc2cccn2-c2cccnc2)C1 (centres undefined),i,i,i,i,i,.,.,.,.,.,.,
COc1ccccc1C(=O)NC1CCSc2ccccc21 (centres undefined),i,i,i,i,i,.,.,.,.,.,.,
COc1ccc(OC)c(NC(=O)CC2C(=O)NCCN2C(=O)Nc2cccc(Cl)c2)c1 (centres undefined),i,i,i,-5.93*,i,i,i,-14.0%*,29.0%*,i,i,
CCN(CC)S(=O)(=O)c1ccc(N2CCCC2)c(NC(=O)CN2C(=O)NC3(CCCC3)C2=O)c1,i,i,i,i,i,.,.,.,.,.,.,
CN(C)c1ccc(C(=O)N=c2sccn2C)cc1[N+](=O)[O-],i,i,i,i,i,.,.,.,.,.,.,
Oc1[nH]c2ccccc2c1N=NC(=S)NCC1CCCO1 (centres undefined),i,i,i,i,i,.,.,.,.,.,.,
CCN(CC)CCCNc1nc2cc(OC)c(OC)cc2c2nc(-c3cccnc3)nn12,i,i,i,-7.97*,i,.,.,.,.,76.7%*,i,TRPC4 spec 2=65.0%*;TRPC4 spec=-29.5%*;HEK293 MPD ctr 2-1=-68.5%*;HEK293 MPD ctr-1=-446.0%*
CCOC(=O)c1cnc2ccc(C)cc2c1Nc1ccc(N2CCOCC2)cc1,i,i,i,-5.73*,i,-154.5%*,68.5%*,-32.5%*,44.0%*,67.5%*,i,
O=C(CNC(=O)c1cccs1)c1ccc(Br)cc1,i,i,i,i,i,.,.,.,.,.,.,
O=C(CSc1ncccn1)N1CCN(C(c2ccccc2)c2ccccc2)CC1,i,i,i,-7.88*,i,.,.,.,.,76.0%*,.,TRPC4 spec 2=i;TRPC4 spec=1.9%*;HEK293 MPD ctr 2-1=i;HEK293 MPD ctr-1=1.4%*
Cc1csc2cc(-c3cccc([N+](=O)[O-])c3)c(-c3cccc([N+](=O)[O-])c3)c[n+]12,i,i,i,-6.06*,i,-309.5%*,66.0%*,-51.5%*,55.0%*,69.0%*,i,
S=C(Nc1ccc(Br)cc1Cl)Nn1cnnc1,i,i,i,i,i,.,.,.,.,.,.,
CC(C)(C)n1ncc2c(=O)n(CC(=O)NCCc3ccccc3)cnc21,i,.,i,i,i,.,.,.,.,.,.,
O=C(c1ccccc1[N+](=O)[O-])N1CC2C3C=CC(C3)C2C1 (centres undefined),i,i,i,-5.45*,i,i,i,i,i,i,i,
COc1ccccc1Nc1c2ccccc2nc2ccccc12,i,i,i,-6.73*,i,-182.0%*,i,-35.5%*,68.5%*,50.0%*,i,
Cc1cccn2c(=O)c3cc(C#N)c(=N)n(CCCN4CCOCC4)c3nc12,i,i,i,-8.63*,i,-83.5%*,118.0%*,-26.5%*,68.0%*,57.0%*,i,
